Assay results from different studies.
Protocols differ between the studies behind these lines.

C#Cc1n[nH]c2c(-c3cn(C(C)c4ccccn4)c(=O)[nH]c3=O)cc(F)cc12 (stereo not shown)  inhibition (Insulin-like growth factor 1 receptor (IGF1R, Homo sapiens, UniProt P08069); enzyme activity, inhibitor; 1 µM): -0.9%
Nc1ncc(-c2nc(N3CCOCC3)nc(N3CCOCC3)n2)c(C(F)F)n1  remaining signal (Androgen receptor (AR, Homo sapiens, UniProt P10275); cell-free assay, radioligand; 10 µM): 89.3%
CNCCN1CCC(OCc2ccccc2)CC1  ΔTm (Protein arginine N-methyltransferase 6 (PRMT6, Homo sapiens, UniProt Q96LA8); thermal stability, DSF; 200 µM): 11.3 °C
Cc1nn(C)cc1-c1nc2c(N3CCN(Cc4ccc(Cl)cc4)CC3)c(Cl)cnc2[nH]1  remaining binding (Tyrosine-protein kinase ABL1, non-phosphorylated (ABL1, Homo sapiens, UniProt P00519, F317L); binding, competition with immobilised ligand; 1 µM): 100%
O=C(O)C(F)(F)C(F)(F)C(F)(F)C(F)(F)C(F)(F)C(F)(F)C(F)(F)F  Km (Solute carrier family 22 member 11 (SLC22A11, Homo sapiens, UniProt Q9NSA0); transporter uptake, substrate; pH 6.8): 9.95 µM
CC[C@@H]1CN2CC[C@@]3(O)C(=Nc4cccc(C)c43)[C@@H]2C[C@@H]1/C(=C\OC)C(=O)OC  Emax (Delta-type opioid receptor (OPRD1, Homo sapiens, UniProt P41143); β-arrestin recruitment, agonist): > 100%
Cn1cc(-c2cc(F)cc(N3CCn4c(cc5c4CCCC5)C3=O)c2CO)cc(Nc2ccc(N3CCN(C4COC4)CC3)cn2)c1=O  inhibition (Tyrosine-protein kinase ABL1 (ABL1, Homo sapiens, UniProt P00519, T315I); enzyme activity, inhibitor; 0.1 µM): 4%
COc1ccc(S(=O)(=O)N(CC(=O)NO)CC(C)C)cc1  inhibition (Neutrophil collagenase (MMP8, Homo sapiens, UniProt P22894); enzyme activity, inhibitor; 0.1 µM): 43%
CCN(CC)CCCC[C@H](NC(=O)[C@H](CC(C)C)NC(=O)[C@H](C)NC(=O)[C@H](Cc1ccccc1)NC(=O)c1ccc(C(C)(C)C)cc1)C(=O)N[C@@H](CO)C(=O)OC  ΔTm (Histone acetyltransferase p300 (EP300, Homo sapiens, UniProt Q09472); thermal stability, DSF; 25 µM): 0.7 °C
COc1ncccc1-c1cnn2ccc(N3CCN(C(=O)OC(C)C)CC3)nc12  remaining binding (Receptor-interacting serine/threonine-protein kinase 4 (RIPK4, Homo sapiens, UniProt P57078); binding, competition with immobilised ligand; 1 µM): 70%
